Screening data as filed in PubChem BioAssay.
Insulin prom act: TRM-6 insulin promoter activation; TRM-6 cells, insulin promoter eGFP reporter, imaging; plate-scaled: unstimulated 0, stimulated control 100; activation, % at 2 µM; hit rate 0.81% among 130,000; AID 1296;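 active means activation at 2 µM above a set limit, confirmed on inspection of the cell images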;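 further: share of cells whose green reporter signal exceeds an intensity cutoff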
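material = TRM-6 human fetal islet cells, insulin promoter–eGFP reporter | input = 1,000 TRM-6 cells seeded per well | benchmarks = stimulated versus unstimulated wells as plate controls | measured by = automated fluorescence imaging of paraformaldehyde-fixed, Hoechst-counterstained cells, green channel | schedule = compound exposure 48 h, 37 °C | reagent = tamoxifen at 0.75 µM added at seeding for reporter induction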
Hits are given with their value; n = inactive; [ ] = another dose, or the depositor's remark. The sample as a whole holds a higher share of hits than the screen did.

SMILES | Insulin prom act
O=C(Nc1ccc([N+](=O)[O-])cc1)Nc1nc(-c2ccc(Cl)s2)cs1 | n
COc1ccc(C(=O)NNC(=O)c2cccc(F)c2)cc1 | n
Cc1ccc(C(=O)N/C(=C\c2cccs2)C(=O)NC2CCCCC2)cc1 | 400.0
Cc1cc(C)nc(NS(=O)(=O)c2ccc(NC(=O)COc3ccccc3)cc2)n1 | n
CC(C)(C)c1ccc(/C=C/C(=O)N2CCCCC2)cc1 | 335
Cc1ccc(S(=O)(=O)N2CCCCC2)cc1NC(=O)CSc1nccn1C | n
CCC(CC)NC(=O)Cc1ccccc1[N+](=O)[O-] | n
O=C(COC(=O)c1cccnc1Cl)c1cccc(Cl)c1 | n
CC1CCN(C(=O)C2(NC(=O)Nc3cccc(F)c3)CCCCC2)CC1 | n
Cc1nnc2c(-c3ccccc3)nc3ccccc3n12 | n
Cc1ccc(/C(O)=C2/C(=O)C(=O)N(CCN3CCOCC3)C2c2cccs2)cc1 (centres undefined) | n
CC(=O)NC(C)C(=O)OCC(=O)c1ccc(-c2ccccc2)cc1 (centres undefined) | n
CC(C)c1nc(-c2ccccc2)c(-c2ccccc2)[nH]1 | n
CN(C)S(=O)(=O)Nc1ccccc1C(N)=O | n
CCn1c(SCC(=O)Nc2ccccc2)nnc1-c1ccc(S(=O)(=O)N2CCOCC2)cc1 | n
CCS(=O)(=O)c1ccc(N=Nc2ccc(O)c3ncccc23)c(OC)c1 | 625.0
O=[N+]([O-])c1ccc(N/N=C/c2c[nH]c3ccccc23)cc1 | 223
Cc1ccc(N=Nc2ccc(O)c3ncccc23)cc1 | n
Cc1cc(C(=O)COC(=O)CCc2nc3ccccc3s2)c(C)n1C | 78
O=C(NCc1ccco1)c1cc([N+](=O)[O-])cc([N+](=O)[O-])c1 | n
COc1ccccc1CCNC(=O)c1ccoc1C | n
N#C/C(=C/c1ccncc1)c1nc2ccccc2s1 | n
CCOC(=O)CCC(=O)c1c(C)oc2ccc(OC)cc12 | n
CCOC(=O)C(C)Sc1ncc(-c2ccccc2)cn1 (centres undefined) | n
CC1(C)CC(=O)C(C=N)=C(O)C1 | n
SMILES | Insulin prom act
O=C(c1ccccc1C(=O)N1CCN(c2ccccc2F)CC1)N1CCN(c2ccccc2F)CC1 | n
Cc1ccc(SC(C)C(=O)Nc2ncn[nH]2)cc1 (centres undefined) | n
Cc1cccc(C)c1OC(=O)C(c1ccccc1)c1ccccc1 | n
Cc1ccc(-n2ncc(C(=O)Nc3cc(Cl)ccc3C)c2C2CCNCC2)cc1C | n
Cc1cc(N2CCCC2)ccc1/C=N/n1cnnc1 | n
COc1ccc(C(=O)CSc2nnc(-c3cc(C)cc(C)c3)o2)cc1 | n
CCCCCNC(=O)c1cc(S(=O)(=O)N2CCCCC2)ccc1F | 254
CCCCN(C)C1=CC2=CC(=C(C#N)C#N)CCC2CC1 (centres undefined) | 245[fluoresces]
O=C1OC(C(=O)O)Cc2ccccc21 (centres undefined) | n
N#C/C(=C/c1ccc(N2CCCCC2)o1)C(=O)Nc1ccc2ccccc2c1 | n
Cc1[nH]c2ccccc2c1SCC(=O)N1CCCCCC1 | n
Cc1ccccc1-n1sc2cc(F)ccc2c1=O | n
CC(=O)Nc1sc(/C(C#N)=C/c2ccc(Cl)c(Cl)c2)nc1-c1ccc(C)cc1 | 222.6
O=C(Cc1ccc(Cl)cc1)c1c[nH]c(C(=O)NCCCn2ccnc2)c1 | n
Cc1sc(N)c(C(=O)c2ccccc2)c1C | n
COc1ccc(C2CC(c3ccc(Br)cc3)=NN2C(=O)c2cccnc2)cc1 (centres undefined) | n
O=C(CNc1ccccc1)N/N=C/c1c[nH]c2ccccc12 | n
COc1ccc2[nH]c(=O)c(CN(C(=O)c3cccnc3)c3ccccc3OC)cc2c1 | n
O=C(Nc1ccc2nc3n(c(=O)c2c1)CCCC3)c1cccc([N+](=O)[O-])c1 | n
Cc1ccc(CN2CCN(/N=C/c3ccc(C(F)(F)F)cc3)CC2)c(C)c1 | n
CN(C)S(=O)(=O)c1cccc(NC(=O)Cn2cc(C(F)(F)F)cc(Cl)c2=O)c1 | n
Cc1ccc(S(=O)(=O)N(C)c2ccc(OCC(=O)O)cc2)cc1 | n
COc1ccc(N2CCN(CCCNC(=O)Nc3ccccc3)CC2)cc1 | n
COc1ccccc1-c1nc(S(=O)(=O)c2ccc(Cl)cc2)c(N(C)C)o1 | 470.6
COc1ccc(Nc2ccc3nnc(-c4ccc(Br)cc4)n3n2)cc1 | n
SMILES | Insulin prom act
CCCS(=O)c1nc(C)cc(C)c1S(C)(=O)=O (centres undefined) | n
COc1cc2c3nnc(-c4ccc(F)cc4)c-3cn(Cc3ccccc3F)c2cc1OC | 800
COc1cccc(/C=C2\C(=O)C(=O)c3ccccc32)c1 | 177.8
CCC(C)(C)NC(=O)C(c1cccnc1)N(C(=O)c1csnn1)c1ccc(C)cc1 (centres undefined) | n
COc1ccc(S(=O)(=O)N2CCOCC2)cc1NC(=O)COc1cccnc1[N+](=O)[O-] | n
Cc1cc(C)c(S(=O)(=O)c2ccccc2)c(OC(=O)c2cc(F)c(F)cc2Cl)n1 | n
Cc1ccc(O)c(NC(=S)NC(=O)c2ccc(-c3ccc(Cl)cc3)o2)c1 | n
CCn1c(SCC(=O)Nc2ccc(S(=O)(=O)Nc3ccccn3)cc2)nnc1-c1ccncc1 | 569.2
O=C(c1cc(C2CC2)nc2ccc(Br)cc12)N1N=C(C(F)F)CC1(O)C(F)F (centres undefined) | n
O=C(c1ccccc1)c1nccc2ccccc12 | n
CCSc1ncnc2c1sc1nc3c(cc12)COC(C)(C)C3 | n
CCCC(=O)NCn1nnc(-c2ccc(Cl)cc2)n1 | 488.2[fluoresces]
O=C(O)CC(NC(=O)c1ccc2c(c1)OCO2)c1cccc([N+](=O)[O-])c1 (centres undefined) | 463.6
Cc1c(C(=O)O)sc2nc3n(c(=O)c12)CCC3 | n
CN(C)c1ccc(CNn2cnnc2SCc2ccc(F)cc2)cc1 | n
COc1cc(/C=N/NC(=O)c2cccc([N+](=O)[O-])c2)ccc1OC(=O)c1ccco1 | n
COc1ccc(Nc2nc3c(C)cccc3cc2C#N)c(OC)c1 | n
CCOC(=O)COc1cc(=O)n(CC)c2ccccc12 | n
O=C(CSc1nc2ccccc2c(=O)n1NC(=O)c1ccccc1)c1ccccc1 | n
CC1CN(CCOc2ccc([N+](=O)[O-])cc2)CC(C)O1 (centres undefined) | n
O=[N+]([O-])c1ccc(COc2ccccc2/C=N/O)cc1 | 529
COc1ccc(NC(=O)c2ccc(Cl)c(S(=O)(=O)N3CCc4ccccc4C3)c2)cn1 | n
CCN(CC)c1ccc(NC(=O)/C=C\c2ccccc2Cl)cc1 | n
CCN1CCN(S(=O)(=O)c2ccc(Br)s2)CC1 | n
CNc1nc(SC)nc2ccsc12 | n
SMILES | Insulin prom act
C=CCNC(=S)NNC(=O)COc1cccc(Cl)c1 | n
CCOc1cccc(C(=O)NC(=S)NCc2cccnc2)c1 | n
Cc1c(NC(=O)COC(=O)CCC(=O)c2ccc(Cl)cc2)c(=O)n(-c2ccccc2)n1C | n
CC(C)CC(=O)n1sc(NC(=O)c2ccccc2)nc1=O | n
Cc1ccc(-c2n[nH]c(=S)n2/N=C/c2c(C)nn(-c3ccccc3)c2C)cc1 | n
COC(=O)COn1c(SC(C)C)nc2ccccc2c1=O | n
O=C(Nn1c(C2CCC2)nc2ccccc2c1=O)c1cccs1 | n
COC(=O)c1ccc(NC(=O)COc2ccc(S(=O)(=O)NC(C)(C)C)cc2)cc1 | 443
COc1cc(CN(C(=S)NCC(=O)NC2CCCC2)C2CCCC2)cc(OC)c1OC | n
Cc1cc2cc3c(cc2nc1SCC(=O)Nc1ccccc1)CCC3 | n
CCC(C)NC(=O)c1cc(C)no1 (centres undefined) | 121
